Sampled rows, rich in hits. Any-hit rate of the full collection: about 2.7%.
pPAFAH FP inh: pPAFAH (human) enzyme inhibition; Q13093; recombinant pPAFAH, FP-rhodamine probe fluorescence polarization; inhibition, % at 3.39 µM; hit rate 1.5% among 330,000; AID 463082;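 active means inhibition above the mean inhibition across the screen plus 3 SD, cut at about 25% in these data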;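 further: inhibitors block binding of the rhodamine activity-based probe so polarization drops; 0% = enzyme with DMSO and 100% = wells lacking pPAFAH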
PAFAH1B2 FP inh: inhibitors of human PAFAH1B2; P68402; recombinant PAFAH1B2, FP-rhodamine activity probe, fluorescence polarization; inhibition, % at 3.39 µM; hit rate 1.2% among 340,000; AID 492953;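 active means inhibition above the mean of all tested compounds plus 3 SD, cut at about 24% in these data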;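 further: 0% = enzyme with DMSO and 100% = wells lacking PAFAH1B2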
PAFAH1B3 inh: blocks human PAF acetylhydrolase 1B catalytic subunit 3 | hit rate 0.28% among 340,000 | recombinant PAFAH1B3, FP-rhodamine probe, fluorescence polarization | inhibition, % at 3.39 µM;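 active means inhibition above the screen-wide average of all tested compounds plus 3 SD, cut at about 25% in these data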;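 further: 0% = enzyme with DMSO only and 100% = wells lacking PAFAH1B3 protein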
ASAP1 inh: ASAP1 ArfGAP inhibition | ASAP1-stimulated ARF1 GTP hydrolysis, GDP FP detection | inhibition, % at 16.5 µM | hit rate 0.19% among 360,000 | AID 624377; in the data active means inhibition above about 25%;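 further: 0% = vehicle with enzyme and substrate and 100% = no enzyme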
Target sequence (Q9ULH1 325-724 limits assumed): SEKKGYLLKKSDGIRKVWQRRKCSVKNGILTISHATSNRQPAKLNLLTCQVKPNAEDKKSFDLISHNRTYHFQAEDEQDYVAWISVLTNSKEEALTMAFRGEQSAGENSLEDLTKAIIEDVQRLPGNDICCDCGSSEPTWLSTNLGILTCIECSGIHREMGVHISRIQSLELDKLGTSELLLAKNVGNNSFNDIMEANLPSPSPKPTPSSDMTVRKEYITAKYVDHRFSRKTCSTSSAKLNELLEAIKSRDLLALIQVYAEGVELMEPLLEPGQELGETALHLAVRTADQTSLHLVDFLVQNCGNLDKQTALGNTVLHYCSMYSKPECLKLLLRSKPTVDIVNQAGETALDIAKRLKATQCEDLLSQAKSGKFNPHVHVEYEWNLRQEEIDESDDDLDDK
PAFAH2 inh: inhibitors of human PAFAH2. inhibition, % at 3.39 µM. Q99487. recombinant PAFAH2, FP-rhodamine activity probe, fluorescence polarization. hit rate 0.99% among 340,000;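 active means inhibition above the mean over all tested compounds plus 3 SD, cut at about 30% in these data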;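 further: inhibitors block probe labeling of enzyme so polarization drops; 0% = enzyme with DMSO and 100% = wells lacking PAFAH2 protein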
ARFGAP1 inh: rat ARFGAP1 inhibition | Q62848 | Arfgap1-stimulated ARF1 GTP hydrolysis, GDP FP detection | inhibition, % at 16.5 µM | hit rate 0.26% among 360,000;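 active means inhibition above a per-plate limit, mean inhibition of low control wells plus 3 SD, cut at about 25% in these data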;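 further: 0% = DMSO wells with enzyme and 100% = wells lacking Arfgap1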
Target sequence (Q62848 1-136 limits assumed): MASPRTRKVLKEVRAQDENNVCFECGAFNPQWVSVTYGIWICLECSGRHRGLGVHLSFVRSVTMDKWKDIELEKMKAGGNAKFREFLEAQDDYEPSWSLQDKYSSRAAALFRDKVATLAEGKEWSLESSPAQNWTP
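Replicates: Single well per compound | Assay system: Truncated rat Arfgap1 GAP domain | Control set: No-Arfgap1 wells (100%) versus DMSO full-reaction wells (0%) | Times: Enzyme reaction 120 min at 25 °C after 20 min preincubation | Reagent: Human ARF1(Δ1-17)-GTP substrate | Measured by: Tracer-displacement fluorescence polarization with EDTA stop, 620/688 nm | Measure: Percent inhibition of Arfgap1-stimulated GTP hydrolysis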
pPAFAH confirm: pPAFAH (human) inhibition, confirmed; shares compounds with pPAFAH FP inh; recombinant pPAFAH, FP-Rh probe fluorescence polarization; inhibition, % at 3.39 µM; hit rate 72% among 2,300; AID 463230;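 active means mean inhibition of the triplicate above the hit cutoff set for the earlier primary screen, cut at about 25% in these data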;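 further: 0% = enzyme with DMSO and 100% = wells lacking pPAFAH enzyme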
Active calls of the source: *; nt = no result given.

SMILES | pPAFAH FP inh | PAFAH1B2 FP inh | PAFAH1B3 inh | ASAP1 inh | PAFAH2 inh | ARFGAP1 inh | pPAFAH confirm
COc1cccc(N2C(=O)CC(Nc3ccc(N4CCOCC4)cc3)C2=O)c1 (stereo not drawn) | 39* | 6 | 5 | nt | 33* | nt | 0
C#CCN1C(=O)[C@]2(OCCC=C[C@H]2C)c2cc(OC)ccc21 | nt | nt | nt | 5 | nt | 7 | nt
CCN(CC)c1ccc(NS(=O)(=O)c2ccc3c(c2)oc(=O)n3C)c(C)c1 | 40* | 2 | -2 | 3 | -2 | 5 | 44*
C[C@@H]1COc2cc(NCCCN3CCOCC3)ccc2S(=O)(=O)N1 | nt | nt | nt | 4 | nt | 1 | nt
Cc1cc(Oc2cccnc2)ccc1NC(=O)Cc1c(C)[nH]c2ccccc12 | nt | nt | nt | -8 | nt | 2 | nt
CC(C)C(=O)NC(c1cccs1)c1cc([N+](=O)[O-])c2cccnc2c1O (stereo not drawn) | 84* | -5 | 6 | nt | -4 | nt | 79*
CCOC(=O)c1c(C)[nH]c(N=Nc2cc(C(=O)O)cc(C(=O)O)c2)c1C | 35* | -3 | 8 | -16 | 6 | -9 | 2
c1cc2c(cc1C1CCCCC1)c1c3n2CCCNC3CCC1 (stereo not drawn) | 45* | 6 | 5 | -2 | 4 | -8 | 20
COc1ccc(OC)c(Nc2cc(-c3ccccc3)nc(N)n2)c1 | 43* | nt | nt | -1 | nt | 8 | 37*
Cc1nc(-c2ccccc2)sc1C(=O)Nc1ccc(S(N)(=O)=O)cc1 | 46* | 4 | 1 | 4 | 4 | 8 | -7
CC(Cc1ccc(O)c(O)c1)C(C)Cc1ccc(O)c(O)c1 (stereo not drawn) | 70* | nt | nt | nt | nt | nt | 79*
CC(=O)Nc1nc(C)c(-c2csc(Nc3cccc(C(C)=O)c3)n2)s1 | 38* | 10 | 11 | 9 | 11 | 13 | 37*
CCO/C=C1\C(=O)N(c2ccccc2)C(=O)c2ccccc21 | 3 | 0 | 5 | nt | -1 | nt | nt
O=C1CS(=O)(=O)N(Cc2cccc(F)c2)c2ccc(Br)cc21 | 1 | 3 | -1 | -8 | -5 | -2 | nt
O=S(=O)(c1ccc(NC(=S)N/N=C/c2ccc(O)c(O)c2)cc1)N1CCOCC1 | 65* | 6 | 12 | 3 | 5 | -2 | 61*
C=CCN=C(NC#N)SCC(=O)c1cccc(OC)c1 | 61* | 4 | 16 | 2 | 0 | -1 | 10
Cc1cc(Oc2cccnc2)ccc1NC(=O)CCc1c[nH]c2ccccc12 | nt | nt | nt | -2 | nt | -2 | nt
CCCc1ccc2oc(C(=O)N3CCC(O)CC3)c(C)c2c1 | 39* | -2 | 3 | 12 | -3 | -8 | 23
O=C(Nc1cccc(NC(=O)c2ccc(Br)o2)n1)c1ccc(Br)o1 | 3 | -2 | -5 | -6 | 2 | 1 | nt
COc1ccc2[nH]c(=O)c(CN(Cc3ccco3)C(=O)c3ccccc3)cc2c1 | 2 | 2 | 5 | -12 | 2 | 2 | nt
Cc1ccc(NC(=S)NNc2ccc(C(=O)O)cc2[N+](=O)[O-])cc1C | 35* | 6 | 9 | -10 | 27 | 3 | 39*
C/C(=N\NC(=O)c1cc(O)ccc1O)c1cccc(NC(=O)c2cccc(Cl)c2)c1 | 38* | 7 | 11 | -15 | 11 | 0 | 15
CC(=O)OCCCNc1cc(SCc2ccco2)c2nonc2c1[N+](=O)[O-] | 39* | -1 | 3 | -1 | 13 | 3 | 3
COC(=O)C1=C(C)N(Cc2cccc(C(F)(F)F)c2)C(=NCC2CC2)NC1c1ccccc1C(F)(F)F (stereo not drawn) | nt | nt | nt | -2 | nt | 4 | nt
CCc1nc2c(OCc3cccc(OC)c3)cccn2c1N(C)C(=O)c1ccccc1F | nt | nt | nt | 8 | nt | 7 | nt
SMILES | pPAFAH FP inh | PAFAH1B2 FP inh | PAFAH1B3 inh | ASAP1 inh | PAFAH2 inh | ARFGAP1 inh | pPAFAH confirm
CC(OC(=O)CCCN=C1NS(=O)(=O)c2ccccc21)C(=O)N(C)c1ccccc1 (stereo not drawn) | 68* | -1 | 6 | -2 | 1 | 2 | 0
Cc1cc(S(=O)(=O)N2CCCC2)ccc1OCC(=O)Nc1ccc(C(N)=O)cc1 | 50* | -1 | 4 | 9 | 3 | 2 | 4
C=CCN1CC(COc2ccc(OC)cc2)OCCS1(=O)=O (stereo not drawn) | nt | nt | nt | 5 | nt | -2 | nt
O=C1NC(=Nc2ccccc2)S/C1=C\C=C\c1ccco1 | 60* | 3 | 13 | -11 | 30 | -9 | 38*
C[C@H](CO)N1C[C@H](C)[C@@H](CN(C)Cc2ccc3c(c2)OCO3)Oc2ccc(NC(=O)Cn3cnnn3)cc2C1=O | 2 | 4 | 17 | -13 | 0 | 16 | nt
COC(=O)c1ccc(C)c(NC(=O)CSc2sc3c(O)cc(=O)[nH]c3c2C#N)c1 | 20 | 12 | 13 | -15 | 12 | -6 | nt
O=C1C(CSCc2ccccc2)NC(=S)N1c1ccccc1 (stereo not drawn) | 37* | nt | nt | 0 | nt | 11 | -1
N#C/C(=C(/O)c1ccc2c(c1)OCO2)c1nc2cc(C(F)(F)F)ccc2s1 | 38* | 89* | 11 | 17 | 19 | -4 | 60*
COc1ccccc1N1C(=O)c2ccc(C(=O)Nc3ccccc3O)cc2C1=O | 1 | 2 | 3 | -13 | 2 | -2 | nt
NNC(=O)c1cc2ccccc2cc1O | 43* | 5 | 10 | 7 | -4 | 12 | 1
O=C1NC(=S)/C(=C\c2ccc(-c3ccccc3Cl)o2)S1 | 70* | 9 | 24 | -6 | 41* | -23 | 79*
Cc1ccc(N=Nc2c(O)[nH]c(=O)[nH]c2=O)cc1S(=O)(=O)Nc1ccc(Br)cc1 | 76* | 0 | 13 | -4 | 18 | -8 | 25
COc1cnc(-c2ccccc2)nc1OC | 3 | 0 | 10 | 5 | 2 | -7 | nt
C=C1c2cccc(O)c2C(=O)C2C(=O)[C@]3(O)C(=O)C(C(N)=O)C(=O)[C@@H](N(C)C)[C@@H]3[C@@H](O)[C@H]12 (stereo partly drawn) | 92* | 33* | 45* | 11 | 52* | -1 | 9
C=CCn1c(N/N=C/c2ccc(O)cc2)nc2ccccc2c1=O | 35* | 5 | 1 | -1 | 4 | 9 | 9
COc1ccccc1CC(=O)NCc1ccc2c(c1)OCO2 | 0 | -2 | 5 | -4 | 1 | 7 | nt
Cc1ccc(S(=O)(=O)N2[C@@H](c3ccccc3F)C(C(=O)O)=CC[C@H]2c2cccs2)cc1 | 2 | 21 | 10 | -4 | 5 | 9 | nt
Cc1nc(C)c(C(=O)OCC(=O)Nc2ccc(C)c(C)c2)s1 | nt | nt | nt | -11 | nt | -2 | nt
CCOC1=C2[C@H](c3ccccc3)N(S(=O)(=O)c3ccc(C)cc3)[C@H](C(C)C)[C@H]2C(C#N)(C#N)C(C#N)(C#N)C1 | nt | nt | nt | 0 | nt | 2 | nt
Cc1cccc(C)c1NC(=O)CN(C)C(=O)c1ccc(NS(=O)(=O)c2ccc3[nH]c(=O)[nH]c3c2)cc1 | 3 | 4 | 11 | 2 | 2 | 12 | nt

Source: PubChem BioAssay
